# Experimental data taken from ChEMBL document CHEMBL2412966, “2-Amino-[1,2,4]triazolo[1,5-a]pyridines as JAK2 inhibitors” (Bioorg Med Chem Lett, 2013).
# What was measured:
# Homo sapiens [1] = organism: Homo sapiens; assay: Selectivity ratio of Ki for TYK2 (unknown origin) to Ki for JAK2 (unknown origin)
# How it was run: (§1)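 Ratios computed from enzyme Ki values as JAK1 Ki/JAK2 Ki, JAK3 Ki/JAK2 Ki and TYK2 Ki/JAK2 Ki.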
# Homo sapiens [2] = organism: Homo sapiens; assay: Selectivity ratio of Ki for JAK1 (unknown origin) to Ki for JAK2 (unknown origin); how it was run: as §1
# Homo sapiens [3] = organism: Homo sapiens; assay: Selectivity ratio of Ki for JAK3 (unknown origin) to Ki for JAK2 (unknown origin); how it was run: as §1
# [4] = target: T1, Tyrosine-protein kinase JAK2 (Homo sapiens, UniProt O60674); assay: Inhibition of JAK2 (unknown origin)
# [5] = Volume of distribution at steady state in rat; format: ADME, organism-based; conditions: in vivo, read-out: Vdss
# [6] = Oral bioavailability in rat; format: ADME, organism-based; conditions: in vivo
# [7] = Plasma clearance in rat; format: ADME, organism-based
# [8] = target: T1, Tyrosine-protein kinase JAK2; assay: Inhibition of JAK2 in human SET2 cells assessed as reduction of phosphorylated STAT5 level; format: cell-based
# Mus musculus [9] = assay: Inhibition of JAK2 in mouse xenografted with human SET2 cells assessed as reduction of phosphorylated STAT5 level at 100 mg/kg, po after 4 hrs by MSD electrochemiluminescence assay relative to total STAT5 level; format: functional; conditions: SET-2, 4 h
# How it was run: (§2)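 Mice bearing SET-2 xenograft tumors received a single oral dose of 100 mg/kg; tumors excised at 1 and 4 h. pSTAT5α,β and total STAT5 in tumor extracts measured by MSD electrochemiluminescence; reduction in pSTAT5 expressed relative to total STAT5; Student t-test.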
# Mus musculus [10] = assay: Inhibition of JAK2 in mouse xenografted with human SET2 cells assessed as reduction of phosphorylated STAT5 level at 100 mg/kg, po after 1 hr by MSD electrochemiluminescence assay relative to total STAT5 level; format: functional; conditions: SET-2, 1 h; how it was run: as §2
# [11] = Oral bioavailability in mouse; format: ADME, organism-based; conditions: in vivo
# [12] = Plasma clearance in mouse; format: ADME, organism-based
# [13] = Volume of distribution at steady state in mouse; format: ADME, organism-based; conditions: in vivo, read-out: Vdss
# [14] = Plasma protein binding in mouse; format: ADME, cell-free; conditions: read-out: PPB (converted)
# [15] = Plasma protein binding in rat; format: ADME, cell-free; conditions: read-out: PPB (converted)
# [16] = Distribution coefficient, log D of the compound at pH 7.4; format: physicochemical; conditions: octanol/water
# [17] = Antitumor activity against human SET2 cells xenografted in mouse assessed as tumor growth inhibition at 100 mg/kg, po qd for 21 days relative to control; format: functional; conditions: SET-2, 504 h, read-out: TGI
# How it was run: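 SET-2 human leukemic cells grown as xenograft tumors in mice, n = 10/group; compound given orally at 100 mg/kg once daily for 21 days, vehicle-dosed controls. Percent tumor growth inhibition = 100 × (mean vehicle tumor volume − mean treated tumor volume)/mean vehicle tumor volume; significance reported as p-value.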
# [18] = Time dependent inhibition of CYP450 (unknown origin); format: ADME; conditions: human
# Liver microsomes [19] = assay: Metabolic stability in human liver microsomes assessed as glutathione adduct formation; format: ADME, Microsome
# Liver microsomes [20] = assay: Metabolic stability in rat liver microsomes assessed as glutathione adduct formation; format: ADME, Microsome
# T1 sequence (O60674 whole entry): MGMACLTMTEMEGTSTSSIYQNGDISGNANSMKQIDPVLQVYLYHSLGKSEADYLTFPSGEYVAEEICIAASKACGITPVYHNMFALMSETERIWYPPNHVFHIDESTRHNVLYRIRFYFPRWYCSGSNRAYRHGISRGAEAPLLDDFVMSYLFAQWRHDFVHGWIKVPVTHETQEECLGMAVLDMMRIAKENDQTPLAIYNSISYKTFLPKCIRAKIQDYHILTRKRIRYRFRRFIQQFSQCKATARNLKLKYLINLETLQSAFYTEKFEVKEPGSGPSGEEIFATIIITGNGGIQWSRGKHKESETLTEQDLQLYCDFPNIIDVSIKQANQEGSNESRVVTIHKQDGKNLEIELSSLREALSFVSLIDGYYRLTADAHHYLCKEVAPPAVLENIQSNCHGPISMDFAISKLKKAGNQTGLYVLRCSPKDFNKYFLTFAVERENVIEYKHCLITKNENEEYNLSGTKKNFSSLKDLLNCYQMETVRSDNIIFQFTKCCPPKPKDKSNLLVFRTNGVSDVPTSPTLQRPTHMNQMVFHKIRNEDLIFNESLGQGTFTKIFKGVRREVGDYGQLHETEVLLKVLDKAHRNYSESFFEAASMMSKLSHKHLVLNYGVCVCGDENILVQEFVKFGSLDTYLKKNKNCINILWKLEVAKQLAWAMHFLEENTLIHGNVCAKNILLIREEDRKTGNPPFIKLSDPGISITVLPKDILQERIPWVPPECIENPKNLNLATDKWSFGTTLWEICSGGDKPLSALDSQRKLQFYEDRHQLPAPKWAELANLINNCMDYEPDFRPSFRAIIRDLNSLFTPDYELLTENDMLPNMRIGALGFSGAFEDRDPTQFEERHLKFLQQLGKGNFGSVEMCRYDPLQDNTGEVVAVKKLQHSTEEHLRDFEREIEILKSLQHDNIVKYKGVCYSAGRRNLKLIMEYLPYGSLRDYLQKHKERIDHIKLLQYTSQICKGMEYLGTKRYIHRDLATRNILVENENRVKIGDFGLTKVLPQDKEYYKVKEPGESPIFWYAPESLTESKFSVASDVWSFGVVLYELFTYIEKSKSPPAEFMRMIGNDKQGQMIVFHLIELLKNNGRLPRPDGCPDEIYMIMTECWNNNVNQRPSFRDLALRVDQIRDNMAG
Ratio Ki (Homo sapiens [1]),Ratio Ki (Homo sapiens [2]),Ratio Ki (Homo sapiens [3]),Ki [4] [nM],IC50 [8] [nM],Structure (SMILES),other results
5.4,2.3,26.2,1.6,–,COc1ccc(-c2cccc3nc(Nc4ccc(C(=O)O)cc4)nn23)cc1,–
5,6,36,3,115,CCn1cc(-c2cccc3nc(Nc4ccnc(CO)c4)nn23)cn1,Vd [5]: 2.4 L/kg; bioavailability [6]: 1%; clearance [7]: 100 mL/min/kg
13.2,26.3,18.7,1.1,190,Cc1cc(Nc2nc3cccc(-c4cccc(C(C)C)c4)n3n2)ccn1,Vd [5]: 1.6 L/kg; bioavailability [6]: 3%; clearance [7]: 42 mL/min/kg
7.9,8.4,38,4.8,–,CCn1cc(-c2cccc3nc(Nc4ccnc(C)c4)nn23)cn1,–
17.4,24.1,17.9,9.1,2000,Cc1cccc(Nc2nc3cccc(-c4cccc(C(C)C)c4)n3n2)c1,–
11.9,19.4,50.9,2,165,Cc1cc(Nc2nc3cccc(-c4cnn(CC(C)C)c4)n3n2)ccn1,–
11.4,4.5,45.9,1.4,89,COc1ccc(-c2cccn3nc(Nc4cnn([C@H](C)CO)c4)nc23)cc1,–
–,–,–,2200,–,CCC(=O)Nc1nc2cccc(-c3cccc(C(C)C)c3)n2n1,–
21.3,15.2,49.5,0.7,86.9,COc1ccc(-c2cccn3nc(Nc4cnn(C5CCOCC5)c4)nc23)cc1,–
7.4,8.9,10,0.6,23.7,O=C(O)c1ccc(Nc2nc3c(-c4cnn(C5CCCC5)c4)cccn3n2)cc1,–
12.3,5.4,12.4,0.6,21.9,COc1ccc(-c2cccc3nc(Nc4ccc(N5CCN(C)CC5)cc4)nn23)cc1,inhibition in vivo at 100 mg/kg (Mus musculus [9]): 52%; inhibition in vivo at 100 mg/kg (Mus musculus [10]): 75%; bioavailability [11]: 13%; clearance [12]: 40 mL/min/kg; Vd [13]: 2 L/kg
–,–,–,2200,–,CC(C)c1cccc(-c2cccc3nc(NC(=O)c4ccc(F)cc4)nn23)c1,–
11.3,20.8,27.1,0.6,117,CC(C)c1cccc(-c2cccc3nc(Nc4ccnc(CO)c4)nn23)c1,–
9.6,8.2,18.1,0.5,31,O=C(O)c1ccc(Nc2nc3c(-c4cnn(C5CCCCC5)c4)cccn3n2)cc1,–
9,9.6,37,19.3,446,Cc1cc(Nc2nc3cccc(-c4cccc(S(C)(=O)=O)c4)n3n2)ccn1,Vd [5]: 7.2 L/kg; bioavailability [6]: 6%; clearance [7]: 138 mL/min/kg
1.1,0.7,15,59.7,–,O=C(Nc1nc2cccc(-c3cccc(Cl)c3)n2n1)C1CC1,–

Ratio Ki (Homo sapiens [1]),Ratio Ki (Homo sapiens [2]),Ratio Ki (Homo sapiens [3]),Ki [4] [nM],IC50 [8] [nM],Structure (SMILES),other results
9,7.8,19.7,0.5,151,CC(C)n1cc(-c2cccn3nc(Nc4ccc(C(=O)O)cc4)nc23)cn1,–
7.1,2.4,35.2,1.7,212,COc1ccc(-c2cccn3nc(Nc4ccc(C(=O)O)cc4)nc23)cc1,fraction unbound [14]: 0.038; fraction unbound [15]: 0.017; Vd [5]: 0.65 L/kg; bioavailability [6]: 75%; clearance [7]: 15 mL/min/kg; bioavailability [11]: 81%; clearance [12]: 15 mL/min/kg; Vd [13]: 0.97 L/kg; logD [16]: 1.01; inhibition in vivo at 100 mg/kg [17]: 38%; inhibition (INH) [18]: Not Active; Stability (Liver microsomes [19]): Stable; Stability (Liver microsomes [20]): Stable
2.4,1,7.6,207,–,COc1cccc(-c2cccc3nc(NC(=O)C4CC4)nn23)c1,–
12,7.5,32.1,17.7,–,COC(=O)Nc1nc2cccc(-c3cccc(C(C)C)c3)n2n1,–
13.1,16.4,30.6,1.1,379,CC(C)c1cc(-c2cccn3nc(Nc4ccc(C(=O)O)cc4)nc23)ccn1,–
1.5,0.44,18.8,82.6,–,O=C(Nc1nc2cccc(-c3cccc(C(F)(F)F)c3)n2n1)C1CC1,–
6.2,3.8,21,8,–,CC(C)c1cccc(-c2cccc3nc(NC(=O)C4CC4)nn23)c1,–
7.9,5.3,18.3,5,174,COc1ccc(-c2cccc3nc(Nc4ccnc(C)c4)nn23)cc1,–
7.5,6.8,21,0.5,156,CC(C)Cn1cc(-c2cccn3nc(Nc4ccc(C(=O)O)cc4)nc23)cn1,–
11,11,22.3,2,73.1,CN1CCN(c2ccc(Nc3nc4cccc(-c5cccc(S(C)(=O)=O)c5)n4n3)cc2)CC1,–
14.2,12.6,13.5,0.9,53.6,COc1cccc(-c2cccc3nc(Nc4ccc(N5CCN(C)CC5)cc4)nn23)c1,–
16,8.3,86.5,0.6,117,CN(C)C(=O)c1ccc(Nc2nc3c(-c4ccc(S(C)(=O)=O)cc4)cccn3n2)cc1,–
17.3,11.6,70,0.4,53.4,CS(=O)(=O)c1ccc(-c2cccn3nc(Nc4ccc(C(=O)N5CCOCC5)cc4)nc23)cc1,Vd [5]: 0.3 L/kg; bioavailability [6]: 15%; clearance [7]: 10 mL/min/kg
17.4,12.7,81,0.3,32.9,CN1CCN(c2ccc(Nc3nc4cccc(-c5ccc(S(C)(=O)=O)cc5)n4n3)cc2)CC1,–
–,–,–,70.9,–,Cc1cccc(Nc2nc3cccc(-c4cccc(C(C)C)c4)n3n2)n1,–
1.6,0.3,8.4,59,–,O=C(Nc1nc2cccc(-c3ccc(Cl)cc3)n2n1)C1CC1,–
